Results pooled from the literature.
Lines come from different studies, so protocols differ.
ABL1 M351T: Tyrosine-protein kinase ABL1 (ABL1, Homo sapiens, UniProt P00519, M351T)
ABL1: Tyrosine-protein kinase ABL1 (ABL1, Homo sapiens, UniProt P00519)
ABL1 E255K phosphorylated: Tyrosine-protein kinase ABL1, phosphorylated (ABL1, Homo sapiens, UniProt P00519, E255K)
ABL1 T315I phosphorylated: Tyrosine-protein kinase ABL1, phosphorylated (ABL1, Homo sapiens, UniProt P00519, T315I)
ABL1 E255K: Tyrosine-protein kinase ABL1 (ABL1, Homo sapiens, UniProt P00519, E255K)
ABL1 F317L phosphorylated: Tyrosine-protein kinase ABL1, phosphorylated (ABL1, Homo sapiens, UniProt P00519, F317L)
ABL1 H396P: Tyrosine-protein kinase ABL1 (ABL1, Homo sapiens, UniProt P00519, H396P)
ABL1 non-phosphorylated: Tyrosine-protein kinase ABL1, non-phosphorylated (ABL1, Homo sapiens, UniProt P00519)

Structure (SMILES) | target | test | conditions | endpoint | value
Cc1cc(NC(=O)c2cccc3cc(-c4cccc5[nH]nc(N)c45)ccc23)ccc1F | ABL1 M351T | enzyme activity, inhibitor | 0.1 µM | activity vs control | 89%
COc1cc2nccc(Oc3ccc(NC(=O)Nc4ccc(F)cc4F)c(F)c3)c2cc1OC | ABL1 | thermal stability, DSF | 10 µM | ΔTm | > 10 °C
CNC(=O)[C@@H]1CC[C@@H](n2c(-c3ccc4cnccc4c3)nc3ccc(C(=O)NCc4cccc(C(N)=O)c4)cc32)C1 | ABL1 E255K phosphorylated | binding, competition with immobilised ligand | 1 µM | remaining binding | 100%
CC(=O)c1c(NS(C)(=O)=O)c2cc(-c3ccc(Cl)cc3)c(-c3ccc(Cl)cc3Cl)nc2n(C)c1=O | ABL1 T315I phosphorylated | cell-free assay, competition with immobilised ligand | 1 µM | remaining binding | 93%
COc1cc2ncnc(Nc3ccc(Oc4ccccc4)c(C)c3C)c2cc1OC | Tyrosine-protein kinase ABL1 (ABL1, Homo sapiens, UniProt P00519, T315I) | enzyme activity, inhibitor | 1 µM | inhibition | 8%
CC(=O)Nc1c(C(C)=O)c(=O)n(C)c2nc(-c3ccc(Cl)cc3Cl)c(-c3ccc(Cl)cc3)cc12 | Tyrosine-protein kinase ABL1, non-phosphorylated (ABL1, Homo sapiens, UniProt P00519, F317I) | binding, competition with immobilised ligand | 1 µM | remaining binding | 77%
O=C(NCCCN1CCOCC1)c1ccc(Nc2nccc(-c3cc4ccccc4s3)n2)cc1 | Tyrosine-protein kinase ABL1, phosphorylated (ABL1, Homo sapiens, UniProt P00519, Y253F) | binding, competition with immobilised ligand | 1 µM | remaining binding | 44%
COc1cc(/C=C/C(=O)CC(=O)/C=C/c2ccc(O)c(OC)c2)ccc1O | ABL1 | enzyme activity, inhibitor | 1 µM | activity vs control | 82%
COc1cc2ncnc(Nc3ccc(Oc4ccccc4)cc3C)c2cc1OC | ABL1 E255K | enzyme activity, inhibitor | 1 µM | inhibition | 5%
CC(C)c1ccc(NC(=O)c2cccs2)c(-c2nc3ccccc3[nH]c2=O)c1 | ABL1 | enzyme activity, inhibitor | 1 µM | activity vs control | 115%
CCOC(=O)c1cc2cc(-c3cc(C(=O)NCc4ccc(C(=O)O)cc4)nn3C)ccc2[nH]1 | ABL1 T315I phosphorylated | cell-free assay, competition with immobilised ligand | 0.1 µM | remaining binding | 92%
CN(CCCC(F)(F)F)c1nccc(-c2cnn3ncccc23)n1 | ABL1 E255K | binding | 1 µM | remaining binding | 98%
COc1cc(-c2cc(-c3ccc(N4CCNCC4)cc3)cnc2N)cc(OC)c1OC | ABL1 M351T | enzyme activity, inhibitor | 0.1 µM | inhibition | 86%
Nc1cnc(N2CCc3cc(S(=O)(=O)Nc4c(F)cc(Cl)cc4F)cc(N4CCCC4=O)c32)nc1 | ABL1 F317L phosphorylated | cell-free assay, competition with immobilised ligand | 1 µM | remaining binding | 78%
N#CCCc1ccc2c(c1)-c1[nH]c3ccc([N+](=O)[O-])cc3c1CC(=O)N2 | ABL1 | cell-free assay | 0.5 µM | remaining signal | 47.8%
CCCOc1ccc(OC)c(F)c1C(=O)c1ccc(C(=O)N[C@@H]2CNC[C@H]2NC(=O)c2ccc3[nH]ncc3c2)cc1 | ABL1 H396P | enzyme activity, inhibitor | 10 µM | remaining activity | 107%
CCOC(=O)c1c(C)[nH]c(/C=C2\C(=O)Nc3ccccc32)c1C | ABL1 | cell-free assay | 0.5 µM | remaining signal | 95.4%
N[C@@H]1CCN(c2nccc(-c3cnn4ncccc34)n2)C1 | Tyrosine-protein kinase ABL1 (ABL1, Homo sapiens, UniProt P00519, F317L) | binding | 1 µM | remaining binding | 100%

Structure (SMILES) | target | test | conditions | endpoint | value
O=C(NCC1CCOCC1)c1n[nH]cc1NC(=O)c1c(F)cccc1F | Tyrosine-protein kinase ABL1, non-phosphorylated (ABL1, Homo sapiens, UniProt P00519, Q252H) | binding, competition with immobilised ligand | 1 µM | remaining binding | 82%
O=C(c1ccc(Nc2nccc(-c3cc4ccccc4s3)n2)cc1)N1CCC(N2CCCC2)CC1 | ABL1 T315I phosphorylated | binding, competition with immobilised ligand | 1 µM | remaining binding | 14%
Cc1c(NC(=O)c2cc(C(N)=O)nc3cc(F)ccc23)c(C(F)(F)F)nn1Cc1ccc(C(C)(C)C)cc1 | ABL1 T315I phosphorylated | cell-free assay, competition with immobilised ligand | 1 µM | remaining binding | 85%
C[C@@H]1CCN(C(=O)CC#N)C[C@@H]1N(C)c1ncnc2[nH]ccc12 | ABL1 | cell-free assay, inhibitor | 0.5 µM | remaining signal | 101%
CCN1CCN(Cc2ccc(C(=O)Nc3ccc(C)c(Oc4ccc5c(c4)CC(=O)N5)c3)cc2C(F)(F)F)CC1 | ABL1 non-phosphorylated | binding, competition with immobilised ligand | 1 µM | remaining binding | 2.1%
Cc1cc(C)c(-n2ccn3nc(-c4cccnc4)cc23)cc1NC(=O)c1cc(C#N)cc(S(F)(F)(F)(F)F)c1 | ABL1 F317L phosphorylated | cell-free assay, competition with immobilised ligand | 0.1 µM | remaining binding | 63.3%
c1cncc(-c2cccc(Nc3nccc(NC4CCCCC4)n3)c2)c1 | Tyrosine-protein kinase ABL1, phosphorylated (ABL1, Homo sapiens, UniProt P00519, F317I) | binding, competition with immobilised ligand | 10 µM | remaining binding | 100%
CN([C@@H]1CCc2c(CC(=O)O)c3cc(S(C)(=O)=O)ccc3n2C1)S(=O)(=O)c1ccc(F)cc1 | Tyrosine-protein kinase ABL1, phosphorylated (ABL1, Homo sapiens, UniProt P00519, H396P) | cell-free assay, competition with immobilised ligand | 1 µM | remaining binding | 78%
Nc1ncc2c(n1)-c1c([nH]c3ccc(C#CC4CC4)cc13)CCCC2 | ABL1 E255K phosphorylated | binding, competition with immobilised ligand | 1 µM | remaining binding | 100%
Cc1nccc(COC(=O)N2C[C@@H]3[C@@H](CNC(=O)c4ccc5[nH]nnc5c4)[C@@H]3C2)n1 | Tyrosine-protein kinase ABL1, phosphorylated (ABL1, Homo sapiens, UniProt P00519, Q252H) | cell-free assay, competition with immobilised ligand | 1 µM | remaining binding | 93%
Cc1ccc(C(=O)NCc2ccsc2)cc1C#Cc1cn(C(C)C)c2ncnc(N)c12 | ABL1 | enzyme activity, inhibitor | 1 µM | activity vs control | 1%
Cc1cnc(Nc2ccc(C(=O)N3CCC(N4CCCC4)CC3)cc2)nc1-c1cc2ccccc2s1 | ABL1 F317L phosphorylated | binding, competition with immobilised ligand | 1 µM | remaining binding | 21%
Cc1ccc(NC(=O)c2ccc(C)c(C(F)(F)F)c2)cc1C#Cc1nn(C2CCC(O)CC2)c2ncnc(N)c12 (centres unmarked) | Tyrosine-protein kinase ABL1 (ABL1, Homo sapiens, UniProt P00519, Y253F) | cell-free assay | 10 µM | remaining signal | 0%
C[S+]([O-])c1ccc(-c2nc(-c3ccncc3)c(-c3ccc(F)cc3)[nH]2)cc1 (centres unmarked) | ABL1 | cell-free assay | 0.5 µM | remaining signal | 97%
Cc1cnc(NC2CCOCC2)nc1-n1cnc(C(=O)NC(CN)c2cc(F)cc(Cl)c2)c1 (centres unmarked) | ABL1 H396P | enzyme activity, inhibitor, radiometric | 1 µM | remaining activity | 108%
c1nc2c(Nc3ccc4c(c3)OCCO4)nc(Nc3ccc4c(c3)OCCO4)nc2[nH]1 | ABL1 non-phosphorylated | enzyme activity, inhibitor | 10 µM | activity vs control | 2.1%
Nc1ncnc2occ(-c3ccc(NC(=O)Nc4cc(C(F)(F)F)ccc4F)cc3)c12 | Tyrosine-protein kinase ABL1, phosphorylated (ABL1, Homo sapiens, UniProt P00519) | cell-free assay, inhibitor | 20 µM | remaining signal | 0.1%
